Values after ≈ are worked out from the molar mass of the structure shown. Starred links: 1 amine or outer side, 2 acyl side, 3 side chain; linkers in the order of their positions; H or OH if unused. Positions of bridges follow the written chain, without caps; N, C: chain ends. Non-standard residues stand in square brackets, D forms with d. Residues, ends and D or L forms follow the SMILES beside them. *: point of attachment. hTyr(3S-OH,4S-OH,3'-OSO3H) = N[C@H](C(=O)O)[C@H](O)[C@@H](O)c1ccc(O)c(OS(=O)(=O)O)c1; Orn(4R-OH,5R-OH) = O=C([C@H](C[C@@H](O)[C@@H](O)N[*:3])N[*:1])[*:2]; Pro(3S-OH,4S-Me) = C[C@H]1CN[C@H](C(=O)O)[C@H]1O; X1 = CCCCCOc1ccc(-c2cc(-c3ccc(C(=O)*)cc3)no2)cc1; Gln(3R-OH) = NC(=O)C[C@@H](O)[C@H](N)C(=O)O; Hyp = O=C(O)[C@@H]1C[C@@H](O)CN1
Key:
Format in all cases: functional
[1] = test system: Candida parapsilosis; assay: Antifungal activity against Candida parapsilosis NBRC 10219 after 48 hrs by broth microdilution method; conditions: Lodderomyces parapsilosis, NBRC 10219, 48 h
Method in brief: (§1)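 CLSI M27-A2 (yeasts) or M38-A (A. fumigatus) broth microdilution in RPMI 1640 buffered to pH 7.0 with 0.165 M MOPS. Final inocula were 0.65–2.5 × 10^3 CFU/ml for yeasts and 0.87–3.8 × 10^4 CFU/ml for filamentous fungi. Incubation was at 35°C for about 48 h (72 h for C. neoformans). MIC was the lowest concentration giving a prominent (~50%) turbidity drop versus growth control; amphotericin B required complete inhibition.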

[2] = test system: Candida tropicalis; assay: Antifungal activity against Candida tropicalis clinical isolates after 48 hrs by broth microdilution method
Method in brief: (§2)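 Clinical isolates from Japanese hospitals or culture collections were tested by broth microdilution in RPMI 1640-MOPS. Inoculum was 0.57 × 10^3–2.5 × 10^3 CFU/ml for yeasts and 0.4 × 10^4–3.3 × 10^4 CFU/ml for filamentous fungi. Incubation was at 35°C for about 48 h, or 72 h where footnoted. Results were summarised as MIC range, MIC50 and MIC90.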

[3] = test system: Candida albicans; assay: Antifungal activity against Candida albicans ATCC MYA-573 after 47 hrs by broth microdilution method; conditions: ATCC MYA-573, 47 h
Method in brief: (§3)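 Fluconazole-resistant or susceptible-dose-dependent ATCC C. albicans strains were tested by CLSI M27-A2 broth microdilution in RPMI 1640–0.165 M MOPS, pH 7.0, with a final inoculum of 1.1–1.5 × 10^3 CFU/ml at 35°C for about 47 h. MIC was the lowest concentration with a prominent (~50%) turbidity decrease relative to growth control; amphotericin B was read at complete inhibition.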

[4] = test system: Trichophyton rubrum; assay: Antifungal activity against Trichophyton rubrum NBRC 5467 after 72 hrs by broth microdilution method; conditions: NBRC 5467, 72 h
Method in brief: (§4)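 CLSI M27-A2 (yeasts) / M38-A (moulds) broth microdilution in RPMI 1640 buffered to pH 7.0 with 0.165 M MOPS. Malassezia furfur got the same medium supplemented with glucose, bile salts, glycerol, glycerol monostearate and Tween 20. Final inoculum 0.65 × 10^3–2.5 × 10^3 CFU/ml for yeasts and 0.87 × 10^4–3.8 × 10^4 CFU/ml for filamentous fungi. Incubation at 35°C except M. racemosus and F. solani, which were held at 30°C.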

[5] = test system: Meyerozyma guilliermondii; assay: Antifungal activity against Candida guilliermondii IFO 10279 after 48 hrs by broth microdilution method; conditions: IFO 10279, 48 h; method in brief: as §4
[6] = test system: Candida albicans; assay: Antifungal activity against Candida albicans ATCC MYA-575 after 47 hrs by broth microdilution method; conditions: ATCC MYA-575, 47 h; method in brief: as §3
[7] = test system: Aspergillus fumigatus; assay: Antifungal activity against Aspergillus fumigatus IFM 46895 infected ICR mouse after 6 days; conditions: IFM 46895, 144 h
Method in brief: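 Male ICR mice, 4 weeks old and SPF, were made neutropenic with intraperitoneal cyclophosphamide. The schedule was 200 mg/kg on day −3 (day −4 for Cryptococcus) plus 100 mg/kg on day +1. Infection was by tail-vein injection of 0.2 ml suspension: C. albicans 3.0 × 10^4, C. neoformans 9.1 × 10^4, A. fumigatus conidia 8.4 × 10^4 CFU/mouse. Drugs were given subcutaneously once daily for 7 days from 2 h post-infection; controls received saline. Groups had 8–10 mice.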

[8] = test system: Nakaseomyces glabratus; assay: Antifungal activity against Candida glabrata ATCC 90030 after 48 hrs by broth microdilution method; conditions: ATCC 90030, 48 h; method in brief: as §4
[9] = test system: Aspergillus terreus; assay: Antifungal activity against Aspergillus terreus NBRC 33026 after 48 hrs by broth microdilution method; conditions: NBRC 33026, 48 h; method in brief: as §4
[10] = test system: Candida albicans; assay: Antifungal activity against Candida albicans ATCC MYA-2732 after 47 hrs by broth microdilution method; conditions: ATCC MYA-2732, 47 h
Method in brief: (§5)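 Fluconazole-resistant or susceptible-dose-dependent C. albicans ATCC strains were tested by broth microdilution in RPMI 1640-MOPS. Inoculum was 1.1 × 10^3–1.5 × 10^3 CFU/ml, with incubation at 35°C for about 47 h. Yeast MIC was read as about 50% turbidity decrease relative to growth control, except amphotericin B, read at complete inhibition.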

[11] = test system: Rhizopus arrhizus; assay: Antifungal activity against Rhizopus oryzae NBRC 31005 after 24 hrs by broth microdilution method; conditions: NBRC 31005, 24 h; method in brief: as §4
[12] = test system: Scedosporium boydii; assay: Antifungal activity against Pseudallescheria boydii NBRC 32229 after 72 hrs by broth microdilution method; conditions: NBRC 32229, 72 h; method in brief: as §4
[13] = test system: Fusarium solani; assay: Antifungal activity against Fusarium solani IFO 31093 after 48 hrs by broth microdilution method; conditions: IFO 31093, 48 h; method in brief: as §4
[14] = test system: Cryptococcus neoformans; assay: Antifungal activity against Cryptococcus neoformans clinical isolates after 72 hrs by broth microdilution method; method in brief: as §2
[15] = test system: Candida albicans; assay: Antifungal activity against Candida albicans ATCC 24433 after 48 hrs by broth microdilution method; conditions: ATCC 24433, 48 h; method in brief: as §1
[16] = test system: Candida albicans; assay: Antifungal activity against Candida albicans ATCC MYA-1003 after 47 hrs by broth microdilution method; conditions: ATCC MYA-1003, 47 h; method in brief: as §3
[17] = test system: Nakaseomyces glabratus; assay: Antifungal activity against Candida glabrata clinical isolates after 48 hrs by broth microdilution method; method in brief: as §2
[18] = test system: Pichia kudriavzevii; assay: Antifungal activity against Candida krusei clinical isolates after 48 hrs by broth microdilution method
Method in brief: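 Japanese hospital Candida isolates were tested by CLSI M27-A2 broth microdilution in RPMI 1640–MOPS, pH 7.0, with inocula of 0.57–2.5 × 10^3 CFU/ml at 35°C for about 48 h. Inocula came from 24-h potato dextrose agar cultures. MIC was the lowest concentration with about 50% turbidity reduction versus growth control (complete inhibition for amphotericin B). Range, MIC50 and MIC90 were reported.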

[19] = test system: Candida albicans; assay: Antifungal activity against Candida albicans ATCC 64124 after 47 hrs by broth microdilution method; conditions: ATCC 64124, 47 h; method in brief: as §3
[20] = test system: Aspergillus fumigatus; assay: Antifungal activity against Aspergillus fumigatus IFM 46895 after 48 hrs by broth microdilution method; conditions: IFM 46895, 48 h; method in brief: as §4
[21] = test system: Candida albicans; assay: Antifungal activity against Candida albicans ATCC 64550 after 47 hrs by broth microdilution method; conditions: ATCC 64550, 47 h; method in brief: as §5
[22] = test system: Cryptococcus neoformans; assay: Antifungal activity against Cryptococcus neoformans ATCC 90113 after 72 hrs by broth microdilution method; conditions: ATCC 90113, 72 h; method in brief: as §4
[23] = test system: Candida albicans; assay: Antifungal activity against Candida albicans ATCC MYA-574 after 47 hrs by broth microdilution method; conditions: ATCC MYA-574, 47 h; method in brief: as §5

In the case of CCCCCOc1ccc(-c2cc(-c3ccc(C(=O)N[C@H]4C[C@@H](O)[C@@H](O)NC(=O)[C@@H]5[C@@H](O)[C@@H](C)CN5C(=O)[C@H]([C@H](O)CC(N)=O)NC(=O)[C@H]([C@H](O)[C@@H](O)c5ccc(O)c(OS(=O)(=O)O)c5)NC(=O)[C@@H]5C[C@@H](O)CN5C(=O)[C@H]([C@@H](C)O)NC4=O)cc3)no2)cc1 [MICAFUNGIN] (X1-[Orn(4R-OH,5R-OH)]T[Hyp][hTyr(3S-OH,4S-OH,3'-OSO3H)][Gln(3R-OH)][Pro(3S-OH,4S-Me)]; lactam 1-C), the MFC [1] is reported as greater than 32 mg/L, the MIC [1] is reported as 2 mg/L (≈ 1.57 µM) and the MIC [2] is reported as 0.0625 mg/L (≈ 0.0492 µM). For the same compound, the MIC50 [2] was 0.0625 mg/L (≈ 0.0492 µM), the MIC90 [2] was 0.125 mg/L (≈ 0.0984 µM) and the MIC [3] was 0.0625 mg/L (≈ 0.0492 µM). The MFC [4] was greater than 64 mg/L, the MIC [4] was 0.0313 mg/L (≈ 0.0246 µM) and the MFC [5] was 8 mg/L (≈ 6.3 µM). For the same compound, the MIC [5] was 0.5 mg/L (≈ 0.394 µM), the MIC [6] was 0.125 mg/L (≈ 0.0984 µM) and the ED50 [7] was 0.699 mg/kg. For the same compound, the MFC [8] was 0.0313 mg/L (≈ 0.0246 µM), the MIC [8] was 0.0313 mg/L (≈ 0.0246 µM) and the MFC [9] was greater than 64 mg/L. The MIC [9] was 0.0313 mg/L (≈ 0.0246 µM), the MIC [10] was 0.125 mg/L (≈ 0.0984 µM) and the MFC [11] was greater than 64 mg/L. It also gave an MIC [11] greater than 64 mg/L, an MFC [12] greater than 64 mg/L and an MIC [12] of 0.5 mg/L (≈ 0.394 µM). For the same compound, the MFC [13] was greater than 64 mg/L, the MIC [13] was greater than 64 mg/L and the MIC [14] was greater than 64 mg/L. The MIC50 [14] was greater than 64 mg/L, the MIC90 [14] was greater than 64 mg/L and the MFC [15] was 0.25 mg/L (≈ 0.197 µM). It also gave an MIC [15] of 0.0313 mg/L (≈ 0.0246 µM), an MIC [16] of 0.125 mg/L (≈ 0.0984 µM) and an MIC50 [17] of 0.0625 mg/L (≈ 0.0492 µM). For the same compound, the MIC90 [17] was 0.0625 mg/L (≈ 0.0492 µM), the MIC50 [18] was 0.5 mg/L (≈ 0.394 µM) and the MIC90 [18] was 0.5 mg/L (≈ 0.394 µM). For the same compound, the MIC [19] was 0.0625 mg/L (≈ 0.0492 µM), the MFC [20] was greater than 64 mg/L and the MIC [20] was 0.0313 mg/L (≈ 0.0246 µM). For the same compound, the MIC [21] was 0.0625 mg/L (≈ 0.0492 µM), the MFC [22] was greater than 64 mg/L and the MIC [22] was greater than 64 mg/L. It also gave an MIC [23] of 0.0625 mg/L (≈ 0.0492 µM).
In the case of C[C@@H](c1ncncc1F)[C@](O)(Cn1cncn1)c1ccc(F)cc1F [VORICONAZOLE], the MFC [1] is reported as greater than 64 mg/L, the MIC [1] is reported as 0.0313 mg/L (≈ 0.0896 µM) and the MIC50 [2] is reported as 0.0625 mg/L (≈ 0.179 µM). It also gave an MIC90 [2] of 0.0625 mg/L (≈ 0.179 µM), an MIC [3] of 0.25 mg/L (≈ 0.716 µM) and an MFC [4] greater than 64 mg/L. For the same compound, the MIC [4] was 0.0313 mg/L (≈ 0.0896 µM), the MFC [5] was 0.5 mg/L (≈ 1.43 µM) and the MIC [5] was 0.0625 mg/L (≈ 0.179 µM). For the same compound, the MIC [6] was 0.0625 mg/L (≈ 0.179 µM), the MFC [8] was greater than 64 mg/L and the MIC [8] was 0.25 mg/L (≈ 0.716 µM). It also gave an MFC [9] of 32 mg/L (≈ 91.6 µM), an MIC [9] of 0.5 mg/L (≈ 1.43 µM) and an MIC [10] of 0.25 mg/L (≈ 0.716 µM). It also gave an MFC [11] of 32 mg/L (≈ 91.6 µM), an MIC [11] of 8 mg/L (≈ 22.9 µM) and an MFC [12] greater than 64 mg/L. It also gave an MIC [12] of 1 mg/L (≈ 2.86 µM), an MFC [13] of 8 mg/L (≈ 22.9 µM) and an MIC [13] of 8 mg/L (≈ 22.9 µM). For the same compound, the MIC50 [14] was 0.0313 mg/L (≈ 0.0896 µM), the MIC90 [14] was 0.0625 mg/L (≈ 0.179 µM) and the MFC [15] was greater than 64 mg/L. It also gave an MIC [15] of 0.0078 mg/L (≈ 0.0223 µM), an MIC [16] of 0.5 mg/L (≈ 1.43 µM) and an MIC50 [17] of 0.125 mg/L (≈ 0.358 µM). It also gave an MIC90 [17] of 0.5 mg/L (≈ 1.43 µM), an MIC50 [18] of 0.5 mg/L (≈ 1.43 µM) and an MIC90 [18] of 0.5 mg/L (≈ 1.43 µM). It also gave an MIC [19] of 16 mg/L (≈ 45.8 µM), an MFC [20] of 4 mg/L (≈ 11.5 µM) and an MIC [20] of 0.5 mg/L (≈ 1.43 µM). For the same compound, the MIC [21] was 0.25 mg/L (≈ 0.716 µM), the MFC [22] was greater than 64 mg/L and the MIC [22] was 0.0625 mg/L (≈ 0.179 µM). The MIC [23] was 0.25 mg/L (≈ 0.716 µM).
